From ChEMBL document CHEMBL5032526 (Eur J Med Chem, 2021)

What was measured:
[1] = tested on: Huh-7; experiment: (§1) Cytotoxicity against human Huh-7 cells assessed as reduction in cell viability measured after 24 hrs by CellTiter-Glo analysis; format: cell-based; details: huh-7, 24 h
[2] = tested on: Ebolavirus; experiment: Antiviral activity against Ebola virus trVLP infected in human Huh-7 cells pretreated for 1 hrs followed by viral infection and measured after 24 hrs by dual luciferase reporter assay; format: functional, organism-based; details: Orthoebolavirus
Method in brief: (§2)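 Huh-7 cells were transfected in suspension with EBOV VP35, NP, VP30 and L plasmids plus constitutive firefly (ce-FF). At 24 h, compounds were added in triplicate (0-50 µM, 2-fold series) for 1 h before trVLP infection.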

[3] = tested on: Ebolavirus; experiment: Antiviral activity against Ebola virus constitutively expressed firefly infected in human Huh-7 cells expressing pretreated for 1 hrs followed by viral infection and measured after 24 hrs by dual luciferase reporter assay; format: functional, organism-based; details: Orthoebolavirus; method in brief: as §2
[4] = tested on: SARS-CoV-2; experiment: Antiviral activity against SARS Cov-2 USA/WA1/2020 infected in Vero E6 cells assessed as reduction in virus-induced cytopathic effect preincubated for 1 hr followed by viral infection and measured after 48 hrs post infection; format: functional, organism-based; details: Severe acute respiratory syndrome coronavirus 2, USA/WA1/2020, Vero C1008
[5] = Selectivity index, ratio of CC50 for human Huh-7 cells to IC50 for Antiviral activity against Ebola virus trVLP infected in human Huh-7 cells; format: toxicity, cell-based; details: read-out: Ratio CC50/IC50
[6] = Selectivity index, ratio of CC50 for human Huh-7 cells to IC50 for Antiviral activity against Ebola virus constitutively expressed firefly; format: toxicity; details: read-out: Ratio CC50/IC50
[7] = tested on: SARS-CoV-2; experiment: Antiviral activity against SARS coronavirus 2 USA/WA1/2020 infected in Calu-3 cells assessed as reduction in virus-induced cytopathic effect preincubated for 1 hr followed by viral infection and measured after 48 hrs; format: functional, organism-based; details: Severe acute respiratory syndrome coronavirus 2, USA/WA1/2020, Calu-3
[8] = Selectivity index, ratio of CC50 for African green monkey Vero E6 cells to IC50 for Antiviral activity against SARS coronavirus 2 USA/WA1/2020 infected in Vero E6 cells assessed as reduction in virus-induced cytopathic effect; format: toxicity, cell-based, Vero C1008; details: read-out: Ratio CC50/IC50
[9] = Selectivity index, ratio of CC50 for human Calu-3 cells to IC50 for Antiviral activity against SARS coronavirus 2 USA/WA1/2020 infected in human Calu3 cells assessed as reduction in virus-induced cytopathic effect; format: toxicity, cell-based; details: read-out: Ratio CC50/IC50
[10] = tested on: Calu-3; experiment: (§3) Cytotoxicity against human Calu-3 cells assessed as reduction in cell viability after 48 hrs by Cell-Tox green based fluorescence assay; details: calu-3, 48 h
Method in brief: (§4)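 Calu3 cells (1 x 10^4) were plated and exposed 24 h later to 3-fold serial compound dilutions. At 48 h, CellTox Green fluorescence was read, and CC50 was fitted by four-parameter nonlinear regression.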

[11] = as §1; format: cell-based; details: Huh-7 cells
[12] = Metabolic stability in human plasma assessed as compound remaining at 10 uM after 2 hrs by LC-QTOF-MS analysis; format: ADME, cell-free
Method in brief: (§5)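 Compound (10 µM) was incubated in human plasma at 37 °C, with aliquots taken from 0 to 24 h. Proteins were precipitated with cold ethanol (30 min, -20 °C), and samples were centrifuged and concentrated. Analysis was by LC-QTOF-MS with a ±0.1 m/z EIC window, and % digestion was calculated from peak area relative to 0 min.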

[13] = tested on: SARS-CoV-2; experiment: Antiviral activity against SARS Cov-2 USA_WA1/2020 infected in human Calu-3 cells measured upto 72 hrs by qRT-PCR method; format: functional, organism-based; details: Severe acute respiratory syndrome coronavirus 2, USA_WA1/2020, Calu-3, 72 h
[14] = Metabolic stability in human plasma assessed as drug degradation at 10 uM after 1 hr by LC-QTOF-MS analysis; format: ADME, cell-free; details: read-out: Drug degradation; method in brief: as §5
[15] = tested on: SARS-CoV-2; experiment: Antiviral activity against SARS Cov-2 USA_WA1/2020 infected in HAE cells measured upto 72 hrs by qRT-PCR method; format: functional, organism-based; details: Severe acute respiratory syndrome coronavirus 2, USA_WA1/2020, HAE
[16] = tested on: Ebolavirus; experiment: Antiviral activity against wild type Ebola virus infected in human HeLa cells assessed as reduction in viral infection measured after 24 hrs by Hoechst 33342 staining based microscopic analysis; format: functional, organism-based; details: Orthoebolavirus
[17] = as §3; details: Calu-3 cells; method in brief: as §4
[18] = Metabolic stability in human plasma assessed as compound remaining at 10 uM after 4 hrs by LC-QTOF-MS analysis; format: ADME, cell-free; details: read-out: Stability; method in brief: as §5

| SMILES | CC50 [1] [µM] | IC50 [2] [µM] | IC50 [3] [µM] | IC50 [4] [µM] | selectivity ratio [5] | selectivity ratio [6] | IC50 [7] [µM] | selectivity ratio [8] | selectivity ratio [9] | CC50 [10] [µM] | CC50 at 24 h [11] [µM] | remaining at 2 h, 10 µM ([12]; read-out: Stability) [%] | EC50 [13] [µM] | metabolised at 1 h, 10 µM [14] [%] | EC50 [15] [µM] | IC50 [16] [µM] | CC50 at 48 h [17] [µM] | Stability ([12]; 2 h, 10 µM) | remaining at 4 h, 10 µM [18] [%] |
| --- | --- | --- | --- | --- | --- | --- | --- | --- | --- | --- | --- | --- | --- | --- | --- | --- | --- | --- | --- |
| CCSCCCCCCCCCCCC(=O)O | > 50 | > 50 | > 50 | > 50 | > 50 | – | – | – | – | – | – | – | – | – | – | – | – | – | – |
| CCCCCCCCCCOCCC(=O)O[C@H]1[C@@H](O)[C@](C#N)(c2ccc3c(N)ncnn23)O[C@@H]1CO[P@@](=O)(N[C@H](C)C(=O)OCC(CC)CC)Oc1ccccc1 | 7.4 | 0.16 | 14 | 2 | 46.3 | 0.529 | 0.18 | > 25.6 | > 191 | 34.3 | – | – | – | – | – | – | – | – | – |
| CCCCCCCCCCCCCC(=O)O[C@H]1[C@@H](OC(=O)CCCCCCCCCCCCC)[C@](C#N)(c2ccc3c(N)ncnn23)O[C@@H]1CO[P@@](=O)(N[C@H](C)C(=O)OCC(CC)CC)Oc1ccccc1 | > 50 | 12.1 | > 50 | 31 | > 4.13 | – | – | > 1.59 | – | – | – | – | – | – | – | – | – | – | – |
| CCSCCCCCCCCCCCC(=O)O[C@H]1[C@@H](O)[C@](C#N)(c2ccc3c(N)ncnn23)O[C@@H]1CO[P@@](=O)(N[C@H](C)C(=O)OCC(CC)CC)Oc1ccccc1 | 23 | 0.28 | > 50 | 2.4 | 82.1 | – | 0.25 | > 20.5 | > 200 | > 50 | – | – | – | – | – | – | – | – | – |
| CCSCCCCCCCCCCCC(=O)O[C@@H]1[C@H](O)[C@@H](CO[P@@](=O)(N[C@H](C)C(=O)OCC(CC)CC)Oc2ccccc2)O[C@@]1(C#N)c1ccc2c(N)ncnn12 | 41 | 0.25 | 29 | 3.5 | 164 | 1.41 | – | > 14.2 | – | – | – | – | – | – | – | – | – | – | – |
| CCCCCCCCCCCCCC(=O)O [MYRISTIC ACID] | > 50 | > 50 | > 50 | > 50 | > 50 | – | – | – | – | – | – | – | – | – | – | – | – | – | – |
| [N-]=[N+]=NCCCCCCCCCCCC(=O)O | > 50 | > 50 | > 50 | > 50 | > 50 | – | – | – | – | – | – | – | – | – | – | – | – | – | – |
| CCCCCCCCCCCCCCCC(=O)O[C@@H]1[C@H](O)[C@@H](CO[P@@](=O)(N[C@H](C)C(=O)OCC(CC)CC)Oc2ccccc2)O[C@@]1(C#N)c1ccc2c(N)ncnn12 | > 50 | 7.2 | > 50 | – | > 6.94 | – | 3.6 | – | > 13.9 | > 50 | – | – | – | – | – | – | – | – | – |
| CCCCCCCCCCCCCC(=O)O[C@@H]1[C@H](O)[C@@H](CO[P@@](=O)(N[C@H](C)C(=O)OCC(CC)CC)Oc2ccccc2)O[C@@]1(C#N)c1ccc2c(N)ncnn12 | > 50 | 0.67 | > 50 | 2.4 | > 74.6 | – | 0.29 | > 20.7 | > 172 | > 50 | – | – | – | – | – | – | – | – | – |
| CCCCCCCCCCOCCC(=O)O | > 50 | > 50 | > 50 | > 50 | > 50 | – | – | – | – | – | – | – | – | – | – | – | – | – | – |
| CCC(CC)COC(=O)[C@H](C)N[P@](=O)(OC[C@H]1O[C@@](C#N)(c2ccc3c(N)ncnn23)[C@H](O)[C@@H]1O)Oc1ccccc1 | – | 0.32 | 24 | 0.85 | – | – | 0.06 | – | – | – | > 50 | 47 | 0.28 | 13 | 0.01 | 1 | > 50 | – | – |
| CCCCCCCCCCOCCC(=O)O[C@@H]1[C@H](O)[C@@H](CO[P@@](=O)(N[C@H](C)C(=O)OCC(CC)CC)Oc2ccccc2)O[C@@]1(C#N)c1ccc2c(N)ncnn12 | 15 | 0.3 | 36 | 4.6 | 50 | 0.417 | – | > 10.9 | – | – | – | – | – | – | – | – | – | – | – |
| CCC(CC)COC(=O)[C@@H](C)N[P@](=O)(OC[C@H]1O[C@@](C#N)(c2ccc3c(N)ncnn23)[C@H](OC(=O)CCCCCCCCCCCN=[N+]=[N-])[C@@H]1O)Oc1ccccc1 | – | 0.5 | > 50 | 4.6 | 54 | – | – | > 10.9 | – | – | 27 | – | – | – | – | 0.19 | – | – | – |
| CCCCCCCCCCCCCCCC(=O)O[C@H]1[C@@H](O)[C@](C#N)(c2ccc3c(N)ncnn23)O[C@@H]1CO[P@@](=O)(N[C@H](C)C(=O)OCC(CC)CC)Oc1ccccc1 | > 50 | 2.9 | > 50 | – | > 172 | – | 1.6 | – | > 32.3 | > 50 | – | – | – | – | – | – | – | – | – |
| CCC(CC)COC(=O)[C@@H](C)N[P@](=O)(OC[C@H]1O[C@@](C#N)(c2ccc3c(N)ncnn23)[C@H](O)[C@@H]1OC(=O)CCCCCCCCCCCN=[N+]=[N-])Oc1ccccc1 | 20 | 0.45 | > 50 | 3 | 44.4 | – | 0.51 | > 16.6 | > 98 | > 50 | – | – | – | – | – | 0.83 | – | Stable | 77.9 |
| CCCCCCCCCCCCCC(=O)O[C@H]1[C@@H](O)[C@](C#N)(c2ccc3c(N)ncnn23)O[C@@H]1CO[P@@](=O)(N[C@H](C)C(=O)OCC(CC)CC)Oc1ccccc1 | > 50 | 0.71 | > 50 | 2.3 | > 70.4 | – | 0.24 | > 22.1 | > 208 | > 50 | – | – | – | – | – | – | – | – | – |
